Data as given in ChEMBL document CHEMBL5376019, “Design, synthesis and evaluation of 2-phenylpyrimidine derivatives as novel antifungal agents targeting CYP51” (RSC Med Chem, 2024).
Converted amounts (≈) assume the structure as drawn.

Assays:
Candida tropicalis = assay: Antifungal activity against Candida tropicalis CGMCC 2.3739 assessed as fungal growth inhibition; format: functional
In short: (§1)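 Broth microdilution per NCCLS M27-A3, with fluconazole as positive control. Assay medium was RPMI 1640 buffered with MOPS. Inocula were diluted to 1–5 × 10^3 CFU mL−1 and seeded in 96-well plates. Compounds were dissolved in DMSO and serially diluted in the growth medium. MIC was the read-out.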

Candida albicans [1] = assay: Antifungal activity against Candida albicans CPCC400616 assessed as fungal growth inhibition; format: functional; in short: as §1
Candida albicans [2] = assay: Antifungal activity against Candida albicans ATCC SC5314 assessed as fungal growth inhibition; format: functional; in short: as §1
Candida parapsilosis = assay: Antifungal activity against Candida parapsilosis GIM 2.190 assessed as fungal growth inhibition; format: functional; settings: Lodderomyces parapsilosis; in short: as §1
Nakaseomyces glabratus = assay: Antifungal activity against clinical isolate Candida glabrata assessed as fungal growth inhibition; format: functional; in short: as §1
Cryptococcus neoformans = assay: Antifungal activity against Cryptococcus neoformans CGMCC 2.3161 assessed as fungal growth inhibition; format: functional; in short: as §1
Pichia kudriavzevii = assay: Antifungal activity against Pichia kudriavzevii GIM 2.1 assessed as fungal growth inhibition; format: functional; in short: as §1
MDA-MB-231 = assay: Cytotoxicity against human MDA-MB-231 cells assessed as reduction in cell viability at 32 uM incubated for 24 hrs by CCK-8 assay; format: toxicity, cell-based; settings: mda-mb-231, 24 h
In short: (§2)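 Cells from ATCC were grown in RPMI-1640 or DMEM with 10% FBS and 1% penicillin/streptomycin. They were seeded at 5 × 10^4 cells/well and allowed to adhere overnight at 37 °C, 5% CO2, with at least 6 replicates per group. Compounds were applied at 2–64 μM for 24 h; medium-only wells served as control. Viability was measured by CCK-8 absorbance at 450 nm.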

L929 = assay: Cytotoxicity against mouse L929 cells assessed as reduction in cell viability at 32 uM incubated for 24 hrs by CCK-8 assay; format: toxicity, cell-based; settings: l929, 24 h; in short: as §2
DU-145 = assay: Cytotoxicity against human DU-145 cells assessed as reduction in cell viability at 32 uM incubated for 24 hrs by CCK-8 assay; format: toxicity, cell-based; settings: du-145, 24 h; in short: as §2

| Compound | MIC (Candida tropicalis) | MIC (Candida albicans [1]) | MIC (Candida albicans [2]) | MIC (Candida parapsilosis) | MIC (Nakaseomyces glabratus) | MIC (Cryptococcus neoformans) | MIC (Pichia kudriavzevii) | Activity (MDA-MB-231) | Activity (L929) | Activity (DU-145) |
| --- | --- | --- | --- | --- | --- | --- | --- | --- | --- | --- |
| O=C(NC(Cn1ccnc1)C(=O)c1ccccc1)c1noc2c1CCc1ccccc1-2 (stereo not drawn) | 4 µg/mL (≈ 9.7 µM) | 8 µg/mL (≈ 19.4 µM) | 8 µg/mL (≈ 19.4 µM) |  |  |  |  |  |  |  |
| O=C(NC(Cn1ccnc1)C(=O)c1ccccc1)c1cnc(-c2ccc(F)cc2)nc1 (racemic) | > 64 µg/mL | 32 µg/mL (≈ 77 µM) | 16 µg/mL (≈ 38.5 µM) | 64 µg/mL (≈ 154 µM) | > 64 µg/mL | > 64 µg/mL | > 64 µg/mL |  |  |  |
| O=C(NC(Cn1ccnc1)C(=O)c1ccccc1)c1cnc(-c2ccc(Cl)cc2)nc1 (racemic) | 4 µg/mL (≈ 9.26 µM) | 16 µg/mL (≈ 37 µM) | 8 µg/mL (≈ 18.5 µM) | > 64 µg/mL | > 64 µg/mL | > 64 µg/mL | > 64 µg/mL |  |  |  |
| O=C(NC(Cn1ccnc1)C(=O)c1ccc(Cl)cc1)c1cnc(-c2cccc(F)c2)nc1 (racemic) | > 64 µg/mL | 32 µg/mL (≈ 71.1 µM) | 1 µg/mL (≈ 2.22 µM) | > 64 µg/mL | > 64 µg/mL | > 64 µg/mL | > 64 µg/mL |  |  |  |
| O=C(NC(Cn1ccnc1)C(=O)c1ccccc1)c1cnc(-c2ccccc2Cl)nc1 (racemic) | 4 µg/mL (≈ 9.26 µM) | 16 µg/mL (≈ 37 µM) | 8 µg/mL (≈ 18.5 µM) | 32 µg/mL (≈ 74.1 µM) | > 64 µg/mL | > 64 µg/mL | 16 µg/mL (≈ 37 µM) |  |  |  |
| O=C(NC(Cn1ccnc1)C(=O)c1ccccc1)c1ccc(-c2ccncc2)cc1 (racemic) | 8 µg/mL (≈ 20.2 µM) | 16 µg/mL (≈ 40.4 µM) | 8 µg/mL (≈ 20.2 µM) | > 64 µg/mL | > 64 µg/mL | > 64 µg/mL | 16 µg/mL (≈ 40.4 µM) |  |  |  |
| O=C(NC(Cn1ccnc1)C(=O)c1ccccc1)c1csc(-c2ccccc2)n1 (racemic) | > 64 µg/mL | > 64 µg/mL | > 64 µg/mL | > 64 µg/mL | > 64 µg/mL | > 64 µg/mL | > 64 µg/mL |  |  |  |
| O=C(NC(Cn1ccnc1)C(=O)c1ccccc1)c1cnc(-c2cccc(C(F)(F)F)c2)nc1 (racemic) | > 64 µg/mL | > 64 µg/mL | > 64 µg/mL | > 64 µg/mL | > 64 µg/mL | > 64 µg/mL | > 64 µg/mL |  |  |  |

Continued, in another order:

| MIC (Candida tropicalis) | MIC (Candida albicans [1]) | MIC (Candida albicans [2]) | MIC (Candida parapsilosis) | MIC (Nakaseomyces glabratus) | MIC (Cryptococcus neoformans) | MIC (Pichia kudriavzevii) | Compound | Activity (MDA-MB-231) | Activity (L929) | Activity (DU-145) |
| --- | --- | --- | --- | --- | --- | --- | --- | --- | --- | --- |
| > 64 µg/mL | > 64 µg/mL | > 64 µg/mL | > 64 µg/mL | > 64 µg/mL | > 64 µg/mL | > 64 µg/mL | O=C(NC(Cn1ccnc1)C(=O)c1ccccc1)c1cnc(-c2ccccc2F)nc1 (racemic) |  |  |  |
| > 64 µg/mL | > 64 µg/mL | > 64 µg/mL | > 64 µg/mL | > 64 µg/mL | > 64 µg/mL | > 64 µg/mL | O=C(NC(Cn1ccnc1)C(=O)c1ccccc1)c1ccc(-c2ncccn2)cc1 (racemic) |  |  |  |
| > 64 µg/mL | > 64 µg/mL | > 64 µg/mL | > 64 µg/mL | > 64 µg/mL | > 64 µg/mL | > 64 µg/mL | O=C(NC(Cn1ccnc1)C(=O)c1ccccc1)c1ccc(-c2cncnc2)cc1 (racemic) |  |  |  |
| > 64 µg/mL | > 64 µg/mL | > 64 µg/mL | > 64 µg/mL | > 64 µg/mL | > 64 µg/mL | > 64 µg/mL | CC(C)(C)c1ccc(-c2ncc(C(=O)NC(Cn3ccnc3)C(=O)c3ccccc3)cn2)cc1 (racemic) |  |  |  |
| 1 µg/mL (≈ 2.33 µM) | 4 µg/mL (≈ 9.31 µM) | 1 µg/mL (≈ 2.33 µM) | 4 µg/mL (≈ 9.31 µM) | 8 µg/mL (≈ 18.6 µM) | 64 µg/mL (≈ 149 µM) | 4 µg/mL (≈ 9.31 µM) | Cc1ccc(C(=O)C(Cn2ccnc2)NC(=O)c2cnc(-c3cccc(F)c3)nc2)cc1 (racemic) | Non-Toxic | Non-Toxic | Non-Toxic |
| > 64 µg/mL | > 64 µg/mL | > 64 µg/mL | > 64 µg/mL | > 64 µg/mL | > 64 µg/mL | > 64 µg/mL | O=C(NC(Cn1ccnc1)C(=O)c1ccccc1)c1ccc(-c2ccccc2)cn1 (racemic) |  |  |  |
| > 64 µg/mL | > 64 µg/mL | > 64 µg/mL | > 64 µg/mL | > 64 µg/mL | > 64 µg/mL | > 64 µg/mL | CCc1ccc(-c2ncc(C(=O)NC(Cn3ccnc3)C(=O)c3ccccc3)cn2)cc1 (racemic) |  |  |  |
| > 64 µg/mL | > 64 µg/mL | 4 µg/mL (≈ 9.47 µM) | > 64 µg/mL | > 64 µg/mL | > 64 µg/mL | > 64 µg/mL | N#Cc1ccc(-c2ncc(C(=O)NC(Cn3ccnc3)C(=O)c3ccccc3)cn2)cc1 (racemic) |  |  |  |
| 8 µg/mL (≈ 20.1 µM) | 16 µg/mL (≈ 40.3 µM) | 4 µg/mL (≈ 10.1 µM) | > 64 µg/mL | 32 µg/mL (≈ 80.5 µM) | > 64 µg/mL | 16 µg/mL (≈ 40.3 µM) | O=C(NC(Cn1ccnc1)C(=O)c1ccccc1)c1cnc(-c2ccccc2)nc1 (racemic) |  |  |  |
